Experimental data taken from ChEMBL document CHEMBL4138091, “Quinazoline based α1-adrenoreceptor antagonists with potent antiproliferative activity in human prostate cancer cell lines” (Eur J Med Chem, 2017).
Activity calls are given as the source filed them. The calls are words filed in the database; no cut-off is given here.

Columns and labels:
[1] = target: T1, Alpha-1A adrenergic receptor (Homo sapiens, UniProt P35348); test: Displacement of [3H]prazosin from human alpha1A adrenoceptor expressed in CHO cell membranes after 30 mins
T1 sequence (P35348 whole entry): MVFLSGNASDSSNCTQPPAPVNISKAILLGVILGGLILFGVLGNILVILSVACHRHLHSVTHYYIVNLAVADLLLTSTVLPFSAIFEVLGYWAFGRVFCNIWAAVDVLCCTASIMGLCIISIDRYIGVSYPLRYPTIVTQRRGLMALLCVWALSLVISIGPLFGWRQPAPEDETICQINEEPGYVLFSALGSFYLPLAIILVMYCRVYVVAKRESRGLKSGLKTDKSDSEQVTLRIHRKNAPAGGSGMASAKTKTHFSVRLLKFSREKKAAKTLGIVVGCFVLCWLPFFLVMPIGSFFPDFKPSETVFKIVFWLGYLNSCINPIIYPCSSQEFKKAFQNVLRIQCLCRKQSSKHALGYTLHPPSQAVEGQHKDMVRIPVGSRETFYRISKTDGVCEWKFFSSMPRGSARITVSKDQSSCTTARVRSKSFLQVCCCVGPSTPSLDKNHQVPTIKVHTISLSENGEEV

[2] = target: T2, Alpha-1B adrenergic receptor (Homo sapiens, UniProt P35368); test: Displacement of [3H]prazosin from human alpha1B adrenoceptor expressed in CHO cell membranes after 30 mins
T2 sequence (P35368 whole entry): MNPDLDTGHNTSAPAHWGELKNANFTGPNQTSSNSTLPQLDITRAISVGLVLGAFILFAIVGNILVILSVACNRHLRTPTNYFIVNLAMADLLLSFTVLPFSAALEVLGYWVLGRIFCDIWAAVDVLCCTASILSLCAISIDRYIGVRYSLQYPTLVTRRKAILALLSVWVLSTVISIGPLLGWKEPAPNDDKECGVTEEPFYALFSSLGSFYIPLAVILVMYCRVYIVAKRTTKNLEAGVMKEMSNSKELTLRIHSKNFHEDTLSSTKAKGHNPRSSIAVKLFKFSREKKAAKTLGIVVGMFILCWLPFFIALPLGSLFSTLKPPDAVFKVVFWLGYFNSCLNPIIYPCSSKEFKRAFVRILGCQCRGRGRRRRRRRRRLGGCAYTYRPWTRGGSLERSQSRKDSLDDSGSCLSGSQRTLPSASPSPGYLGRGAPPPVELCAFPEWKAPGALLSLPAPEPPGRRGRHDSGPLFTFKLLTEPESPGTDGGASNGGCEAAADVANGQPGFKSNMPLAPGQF

[3] = target: T3, Alpha-1D adrenergic receptor (Homo sapiens, UniProt P25100); test: Displacement of [3H]prazosin from human alpha1D adrenoceptor expressed in CHO cell membranes after 30 mins
T3 sequence (P25100 whole entry): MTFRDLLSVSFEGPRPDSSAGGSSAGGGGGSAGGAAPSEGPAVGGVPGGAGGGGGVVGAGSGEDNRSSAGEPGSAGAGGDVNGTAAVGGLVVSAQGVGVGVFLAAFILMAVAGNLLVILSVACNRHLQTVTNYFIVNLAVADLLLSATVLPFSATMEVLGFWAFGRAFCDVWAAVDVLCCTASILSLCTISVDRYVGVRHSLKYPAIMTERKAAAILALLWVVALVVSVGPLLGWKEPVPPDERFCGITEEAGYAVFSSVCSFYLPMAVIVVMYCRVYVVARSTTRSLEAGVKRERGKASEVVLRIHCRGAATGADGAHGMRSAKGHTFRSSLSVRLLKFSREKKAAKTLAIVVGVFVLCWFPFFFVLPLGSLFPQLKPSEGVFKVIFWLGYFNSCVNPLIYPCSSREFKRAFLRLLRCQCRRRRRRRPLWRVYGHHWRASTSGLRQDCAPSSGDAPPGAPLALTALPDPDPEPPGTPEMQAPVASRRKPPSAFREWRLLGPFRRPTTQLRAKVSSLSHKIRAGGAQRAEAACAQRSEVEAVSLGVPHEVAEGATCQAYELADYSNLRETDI

[4] = tested on: Panel NCI-60 (60 carcinoma cell lines); test: Antiproliferative activity against human NCI60 cells at 10 uM after 48 hrs by SRB assay; type: functional, cell-based
Method in brief: (§1)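 NCI one-dose screen at 10 µM across 60 human tumour lines, 48 h exposure; growth given relative to no-drug control and to time-zero cell number, so 0–100 means inhibition and below 0 lethality; 100 means no inhibition.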

DU-145 [5] = test: Antiproliferative activity against human DU145 cells at 10 uM after 48 hrs by SRB assay relative to control; type: functional; method in brief: as §1
PC-3 [6] = test: Growth inhibition of human PC3 cells at 10 uM after 48 hrs by SRB assay relative to control; type: functional; settings: PC-3, 48 h, read-out: GI; method in brief: as §1
DU-145 [7] = test: Antiproliferative activity against human DU145 cells after 120 hrs by MTT assay; type: functional, cell-based; settings: DU-145, 120 h
Method in brief: (§2)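 DU-145, PC-3 and LNCaP cells grown in RPMI with 10% fetal calf serum, 37 °C, 5% CO₂; seeded at 5 × 10³ cells/well, exposed to 0.1–50 µM for 120 h. After PBS wash, MTT (5 mg/mL) in PBS 4 h, formazan dissolved in isopropanol, read at 570 nm. Viability as % of untreated; IC50 from at least three independent dose-response curves.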

PC-3 [8] = test: Antiproliferative activity against human PC3 cells after 120 hrs by MTT assay; type: functional, cell-based; settings: PC-3, 120 h; method in brief: as §2
LNCaP [9] = test: Antiproliferative activity against human LNCAP cells after 120 hrs by MTT assay; type: functional, cell-based; method in brief: as §2
Homo sapiens [10] = species: Homo sapiens; test: Selectivity ratio of Ki for human alpha1A adrenoceptor to Ki for human alpha1B adrenoceptor
Homo sapiens [11] = species: Homo sapiens; test: Selectivity ratio of Ki for human alpha1D adrenoceptor to Ki for human alpha1B adrenoceptor
LNCaP [12] = test: Induction of necrosis in human LNCAP cells assessed as loss of plasma membrane integrity at 1 to 10 uM after 24 hrs by trypan blue staining-based Neubauer hemocytometric method; type: functional, cell-based
Method in brief: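 LNCaP cells seeded at 1 × 10⁶ cells/well, treated 1–10 µM for 24 h at 37 °C, 5% CO₂; scraped into PBS, mixed 1:1 with 0.5% trypan blue, counted on a Neubauer hemocytometer; percentage of stained cells from at least 3 separate counts.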

[13] = Selectivity index, ratio of cytotoxic concentration for HGF cells to IC50 for human LNCAP cells; type: toxicity; settings: HGF cells and LNCAP cells, read-out: Selectivity Index
[14] = Selectivity index, ratio of cytotoxic concentration for HGF cells to IC10 for human LNCAP cells; type: toxicity; settings: HGF cells and LNCAP cells, read-out: Selectivity Index
LNCaP [15] = test: Induction of apoptosis in human LNCAP cells assessed as increase in DNA fragmentation at 1 to 10 uM after 24 hrs by spectrophotometer relative to control; type: functional
Method in brief: (§3)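 LNCaP cells seeded at 1 × 10³ cells/well, treated 1–10 µM for 24 h at 37 °C, 5% CO₂; lysed 30 min, centrifuged, supernatant ELISA with biotin anti-histone and peroxidase anti-DNA antibodies on streptavidin plate, ABTS 20 min, read 405 nm. Fold increase = treated/untreated absorbance; mean ± SD, three independent experiments.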

LNCaP [16] = test: Induction of apoptosis in human LNCAP cells assessed as increase in DNA fragmentation after 24 hrs by spectrophotometer; type: functional, cell-based; method in brief: as §3
LNCaP [17] = test: Antioxidant activity in human LNCAP cells assessed as inhibition of t-BuOOH-induced ROS level after 30 mins by DCFH-DA dye-based spectrofluorometric analysis; type: functional, cell-based
LNCaP [18] = test: Antioxidant activity in human LNCAP cells assessed as inhibition of t-BuOOH-induced ROS level at 1 to 10 uM after 30 mins by DCFH-DA dye-based spectrofluorometric analysis relative to control; type: functional
LNCaP [19] = test: Antioxidant activity in human LNCAP cells assessed as inhibition of t-BuOOH-induced ROS level at 1 to 10 uM after 24 hrs by DCFH-DA dye-based spectrofluorometric analysis; type: functional, cell-based
LNCaP [20] = test: Induction of ROS generation in human LNCAP cells after 24 hrs by DCFH-DA dye-based spectrofluorometric analysis; type: functional, cell-based
Method in brief: (§4)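 LNCaP cells seeded at 2 × 10⁴ cells/well, exposed to compounds (1–10 µM) for 24 h; then loaded with 5 µM DCFH-DA in PBS, 37 °C, 5% CO₂, 30 min, washed, fluorescence read (excitation 485 nm). Antioxidant lines involve t-BuOOH challenge. Output as fold increase of intracellular ROS over untreated; mean ± SD, three independent experiments.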

LNCaP [21] = test: Induction of ROS generation in human LNCAP cells at 1 to 10 uM after 24 hrs by DCFH-DA dye-based spectrofluorometric analysis relative to control; type: functional; method in brief: as §4
LNCaP [22] = test: Prooxidant activity in human LNCAP cells assessed as increase in depletion of intercellular GSH level at 1 to 10 uM after 24 hrs by MCB dye-based spectrofluorometric analysis; type: functional, cell-based
Method in brief: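 LNCaP cells seeded at 2 × 10⁴ cells/well, treated 1–10 µM for 24 h at 37 °C, 5% CO₂; washed, 50 µM monochlorobimane in PBS 30 min at 37 °C, fluorescence read at excitation 360 nm, emission 465 nm; arbitrary fluorescence units; mean ± SD, three independent experiments.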

DU-145 [23] = test: Antiproliferative activity against human DU145 cells at 0.1 to 50 uM after 120 hrs by MTT assay; type: functional, cell-based; method in brief: as §2
PC-3 [24] = test: Antiproliferative activity against human PC3 cells at 0.1 to 50 uM after 120 hrs by MTT assay; type: functional, cell-based; method in brief: as §2
LNCaP [25] = test: Antiproliferative activity against human LNCAP cells at 0.1 to 50 uM after 120 hrs by MTT assay; type: functional, cell-based; method in brief: as §2

Row | Ki [1] [nM] | Ki [2] [nM] | Ki [3] [nM] | SMILES | Activity [4] | Activity (DU-145 [23]) | Activity (PC-3 [24]) | Activity (LNCaP [25]) | other results
1 | > 1000 | 178 | 102 | COc1cc2nc(N3CCC[C@@H](N)C3)nc(N)c2cc1OC |  |  |  |  | 
2 | 7.08 | 0.525 | 2.14 | COc1cc2nc(N3CCC[C@H](NC4=CC(=O)c5ccccc5C4=O)C3)nc(N)c2cc1OC | Active |  |  |  | Activity (DU-145 [5]): 54%; inhibition of growth at 10 µM (PC-3 [6]): 77%; IC50 (DU-145 [7]): 18500 nM; IC50 (PC-3 [8]): 18200 nM; IC50 (LNCaP [9]): 6320 nM; Ratio Ki (Homo sapiens [10]): 13; Ratio Ki (Homo sapiens [11]): 4; Activity (LNCaP [12]): inactive; selectivity ratio [13]: 4.7; selectivity ratio [14]: 9.1; fold change (FC) (LNCaP [15]): 9.9; Activity (LNCaP [16]): Dose-dependent effect; inhibition (LNCaP [17]): Dose-dependent effect; inhibition (INH) (LNCaP [18]): 34%; inhibition (LNCaP [19]): inactive; Activity (LNCaP [20]): Dose-dependent effect; Activity (LNCaP [21]): 56%; Activity (LNCaP [22]): Active
3 | > 1000 | 46.8 | 295 | COc1cc2nc(N3CCC[C@@H](NC(=O)[C@H]4COc5ccccc5O4)C3)nc(N)c2cc1OC |  |  |  |  | 
4 | 0.631 | 0.282 | 0.331 | COc1cc2nc(N3CCC[C@H](NC(=O)c4ccco4)C3)nc(N)c2cc1OC | inactive | inactive | inactive | inactive | 
5 | 33.1 | 7.41 | 13.2 | COc1cc2nc(N3CCC[C@H](NC(=O)[C@@H]4COc5ccccc5O4)C3)nc(N)c2cc1OC | inactive | inactive | inactive | inactive | 
